Data set [1] deals with T1, Cytochrome P450 1A1 (Homo sapiens, UniProt P04798).
T1 sequence (P04798 whole entry): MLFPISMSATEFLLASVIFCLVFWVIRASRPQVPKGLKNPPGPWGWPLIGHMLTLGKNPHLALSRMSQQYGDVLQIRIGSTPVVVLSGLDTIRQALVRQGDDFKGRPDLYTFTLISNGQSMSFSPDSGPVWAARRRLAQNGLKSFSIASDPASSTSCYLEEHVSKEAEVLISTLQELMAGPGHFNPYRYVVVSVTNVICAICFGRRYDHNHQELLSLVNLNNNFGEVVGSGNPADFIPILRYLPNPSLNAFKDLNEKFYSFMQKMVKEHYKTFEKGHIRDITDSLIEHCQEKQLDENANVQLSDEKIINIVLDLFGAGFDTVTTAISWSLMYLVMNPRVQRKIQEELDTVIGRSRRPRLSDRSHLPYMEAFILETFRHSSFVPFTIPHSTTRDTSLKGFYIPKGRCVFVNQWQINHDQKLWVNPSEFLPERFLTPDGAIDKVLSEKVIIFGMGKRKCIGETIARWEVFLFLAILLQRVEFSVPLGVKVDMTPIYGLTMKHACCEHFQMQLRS
Briefly: Inhibition of human microsomal CYP1A1-dependent ethoxyresorufin-O-deethylase activity by spectrofluorimetric analysis in presence of NADPH regenerating solution. Put shortly: (§1)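 Microsomal P450 (final 5 nM) in 0.1 M potassium phosphate pH 7.6 with MgCl2 at 37 °C. Substrate final 5 µM: ethoxyresorufin for 1A1/1B1, methoxyresorufin for 1A2. […] Ki was taken as the x-intercept of Dixon plots (1/v0 vs [I]). Mean ± SD of three independent experiments. Selectivity ratios are ratios of these Ki.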

For data set [2], the target named is T2, Cytochrome P450 1A2 (Homo sapiens, UniProt P05177).
T2 sequence (P05177 whole entry): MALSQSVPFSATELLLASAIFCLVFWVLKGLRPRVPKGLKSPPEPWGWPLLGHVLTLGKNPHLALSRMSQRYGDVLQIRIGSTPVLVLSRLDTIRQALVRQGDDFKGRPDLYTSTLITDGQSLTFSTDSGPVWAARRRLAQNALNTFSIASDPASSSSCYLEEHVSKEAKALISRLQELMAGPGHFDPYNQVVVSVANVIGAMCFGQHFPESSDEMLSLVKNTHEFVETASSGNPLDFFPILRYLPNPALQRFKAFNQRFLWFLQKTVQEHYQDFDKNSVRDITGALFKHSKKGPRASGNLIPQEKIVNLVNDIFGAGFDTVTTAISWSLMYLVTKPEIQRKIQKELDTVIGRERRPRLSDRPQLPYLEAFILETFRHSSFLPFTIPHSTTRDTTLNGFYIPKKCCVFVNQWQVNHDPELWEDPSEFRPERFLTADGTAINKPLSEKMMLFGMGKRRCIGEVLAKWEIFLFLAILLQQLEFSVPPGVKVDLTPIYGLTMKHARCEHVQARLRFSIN
Briefly: Inhibition of human microsomal CYP1A2-dependent methoxyresorufin-O-demethylase activity by spectrofluorimetric analysis in presence of NADPH regenerating solution. Put shortly:
(§2)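 Microsomal P450 (final 5 nM) in 0.1 M potassium phosphate pH 7.6 with MgCl2 at 37 °C. Substrate final 5 µM: ethoxyresorufin for 1A1/1B1, methoxyresorufin for 1A2. Ki was taken as the x-intercept of Dixon plots (1/v0 vs [I]). Mean ± SD of three independent experiments. Selectivity ratios are ratios of these Ki.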

The target in data set [3] is T3, Cytochrome P450 1B1 (Homo sapiens, UniProt Q16678).
T3 sequence (Q16678 whole entry): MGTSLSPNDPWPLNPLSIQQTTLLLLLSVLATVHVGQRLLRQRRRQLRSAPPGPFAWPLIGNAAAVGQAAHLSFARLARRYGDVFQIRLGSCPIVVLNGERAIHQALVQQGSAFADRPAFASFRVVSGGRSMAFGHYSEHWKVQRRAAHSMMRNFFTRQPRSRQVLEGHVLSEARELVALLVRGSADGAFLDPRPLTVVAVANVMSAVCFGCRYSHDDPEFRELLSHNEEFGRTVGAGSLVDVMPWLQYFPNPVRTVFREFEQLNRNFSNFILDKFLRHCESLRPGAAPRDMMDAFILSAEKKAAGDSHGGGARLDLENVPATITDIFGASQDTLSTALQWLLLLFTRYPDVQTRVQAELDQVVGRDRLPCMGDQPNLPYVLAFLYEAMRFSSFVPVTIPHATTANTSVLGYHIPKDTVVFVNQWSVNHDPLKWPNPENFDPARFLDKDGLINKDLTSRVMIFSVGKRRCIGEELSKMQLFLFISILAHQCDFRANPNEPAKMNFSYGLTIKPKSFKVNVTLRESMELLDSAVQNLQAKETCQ
Briefly: Inhibition of human microsomal CYP1B1-dependent ethoxyresorufin-O-deethylase activity by spectrofluorimetric analysis in presence of NADPH regenerating solution. Put shortly:
as §2

The species named for data set [4] is Homo sapiens. Put plainly: Selectivity ratio of Ki for human microsomal CYP1A1 to Ki for human microsomal CYP1A2. The procedure, abridged:
as §1

Data set [5] is filed under the species Homo sapiens. Briefly: Selectivity ratio of Ki for human microsomal CYP1B1 to Ki for human microsomal CYP1A2. The procedure, abridged:
as §1

Data set [6] addresses T2, Cytochrome P450 1A2. Put plainly: (§3) Time-dependent inhibition of human microsomal CYP1A2-dependent methoxyresorufin-O-demethylase activity by spectrofluorimetric analysis in presence of NADPH regenerating solution. Put shortly:
(§4)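 1A2 MROD run with NADPH at 0.0125, 0.025, 0.05 and 0.1 µM inhibitor, product monitored continuously over 6 min. Activity at different times came from first derivatives of product curves, expressed as % of control remaining. KI and limiting kinact were derived from the resulting linear plot.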

The target in data set [7] is T1, Cytochrome P450 1A1. Briefly: Inhibition of human microsomal CYP1A1-dependent ethoxyresorufin-O-deethylase activity at 10 nM measured over 6 mins by spectrofluorimetric analysis in absence of NADPH regenerating solution. To be noted: 0.1 h, 0.01 µM. The procedure, abridged:
(§5)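 Microsomal P450 in 0.1 M potassium phosphate pH 7.6 with MgCl2 and 10 nM inhibitor in DMSO, 2 mL final. Preincubated 5 min at 37 °C either with NADPH-regenerating solution, or without it, with NADPH then added at start. Reaction started with ethoxyresorufin (final 5 µM). Resorufin formation followed 6 min at 37 °C.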

Data set [8] concerns the target T3, Cytochrome P450 1B1. Put plainly: Inhibition of human microsomal CYP1B1-dependent ethoxyresorufin-O-deethylase activity at 10 nM measured over 6 mins by spectrofluorimetric analysis in absence of NADPH regenerating solution. To be noted: 0.1 h, 0.01 µM. The procedure, abridged: as §5
Data set [9] addresses T1, Cytochrome P450 1A1. Put plainly: Inhibition of human microsomal CYP1A1-dependent ethoxyresorufin-O-deethylase activity at 10 nM preincubated for 5 mins followed by NADPH regenerating solution and substrate addition measured over 6 mins by spectrofluorimetric analysis. To be noted: 0.1 h, 0.01 µM. Put shortly: as §5
Data set [10] deals with T3, Cytochrome P450 1B1. Briefly: Inhibition of human microsomal CYP1B1-dependent ethoxyresorufin-O-deethylase activity at 10 nM preincubated for 5 mins followed by NADPH regenerating solution and substrate addition measured over 6 mins by spectrofluorimetric analysis. To be noted: 0.1 h, 0.01 µM. The procedure, abridged: as §5
Data set [11] addresses T4, CYP1A2 (Homo sapiens, UniProt P05177).
T4 sequence (P05177 whole entry): T2 sequence (P05177 whole entry)
The data set is described as §3. To be noted: human microsomal CYP1A2, probe methoxyresorufin (O-demethylation). Put shortly: as §4

Data set [12] has as its target T2, Cytochrome P450 1A2. Put plainly: Inhibition of human microsomal CYP1A2-dependent methoxyresorufin-O-demethylase activity at 10 nM measured over 6 mins by spectrofluorimetric analysis in absence of NADPH regenerating solution. The following applies: 0.1 h, 0.01 µM.
For data set [13], the target named is T4, CYP1A2. Put plainly: Inhibition of human microsomal CYP1A2-dependent methoxyresorufin-O-demethylase activity at 10 nM preincubated for 5 mins followed by NADPH regenerating solution and substrate addition measured over 6 mins by spectrofluorimetric analysis relative to control. The following applies: human microsomal CYP1A2, probe methoxyresorufin (O-demethylation).

Where only a bound is given, the exact number is not on record here.

This note sets out measurements from ChEMBL document CHEMBL3600302, “A Ligand-Based Drug Design. Discovery of 4-Trifluoromethyl-7,8-pyranocoumarin as a Selective Inhibitor of Human Cytochrome P450 1A2” (J Med Chem, 2015).

The term Ki denotes a dissociation constant, usually derived from enzyme kinetics or from competition with a known ligand. Usually kinact stands for the maximal first-order rate at which the target is inactivated. One may read the inhibition as the relative decrease from the control value, in per cent. Lower therefore signals a weak effect.

For `O=c1cc(-c2ccccc2)oc2c1ccc1ccccc12` [ALPHA-NAPHTHOFLAVONE], the Ki on Cytochrome P450 1A1 [1] came out at 45 nM.

Turning to `Cc1c(-c2ccccc2)c2ccc3c(c2oc1=O)C=CCO3`, the values for the Ki at Cytochrome P450 1A1 [1], on Cytochrome P450 1A2 [2] and at Cytochrome P450 1B1 [3] were 18400 nM, 1720 nM and 21200 nM, respectively. Further, the Ratio Ki in the data set filed under Homo sapiens [4] turned out to be 11; in the data set listed under Homo sapiens [5] it was 12. Besides, the TDI result on Cytochrome P450 1A2 [6] is reported as “Not Active”.

With `Cc1cc2c(cc(O)c3c(=O)cc(-c4ccccc4)oc32)o1`, the Ki on Cytochrome P450 1A1 [1] was 470 nM; at Cytochrome P450 1A2 [2], 44 nM; on Cytochrome P450 1B1 [3] it was 100 nM. In addition, the Ratio Ki worked out at 11 in the data set listed under Homo sapiens [4] and 2.3 in the data set filed under Homo sapiens [5]. For the same molecule, the “inhibition (INH)” value is given as “Not Active” on Cytochrome P450 1A1 [7]; “Not Active” at Cytochrome P450 1B1 [8]; “Not Active” against Cytochrome P450 1A1 [9]; “Not Active” against Cytochrome P450 1B1 [10]; “Active” against Cytochrome P450 1A2 [12]. The kinact on CYP1A2 [11] was 0.00433 s⁻¹. Further, the inhibition at 0.1 h, 0.01 µM at CYP1A2 [13] was over 90%.

As to `O=c1cc(-c2ccccc2)oc2c1ccc1ncccc12`, the figures for the Ki at Cytochrome P450 1A1 [1], at Cytochrome P450 1A2 [2] and on Cytochrome P450 1B1 [3] were 40 nM, 76 nM and 120 nM, respectively. The figures for the Ratio Ki in the data set filed under Homo sapiens [4] and in the data set listed under Homo sapiens [5] were 0.5 and 1.8, respectively.

On to `O=c1cc(-c2ccccc2)oc2c3c(ccc12)OCO3`, for which the results for the Ki at Cytochrome P450 1A1 [1], on Cytochrome P450 1A2 [2] and on Cytochrome P450 1B1 [3] were 1230 nM, 90 nM and 480 nM, respectively. Moreover, the Ratio Ki in the data set filed under Homo sapiens [4] came out at 14; in the data set listed under Homo sapiens [5] it was 5.3.

For `Cc1cc(=O)oc2c1ccc1ncccc12`, the Ki on Cytochrome P450 1A1 [1] amounted to 101000 nM; at Cytochrome P450 1A2 [2], 14200 nM; at Cytochrome P450 1B1 [3] it was 46600 nM. In addition, the Ratio Ki turned out to be 7.1 in the data set filed under Homo sapiens [4] and 3.3 in the data set filed under Homo sapiens [5]. Besides, the TDI result on Cytochrome P450 1A2 [6] is recorded as “Not Active”.

With `Cc1cc2c(ccc3c(-c4ccccc4)c(C)c(=O)oc32)o1`, the Ki on Cytochrome P450 1A1 [1] came to 11600 nM; on Cytochrome P450 1A2 [2] it was 3700 nM; on Cytochrome P450 1B1 [3] it was 22600 nM. Besides, the Ratio Ki in the data set listed under Homo sapiens [4] was 3.1; in the data set listed under Homo sapiens [5], 6.1. Moreover, the TDI entry at Cytochrome P450 1A2 [6] is “Not Active”.

Consider `Cc1cc2c(ccc3c(-c4ccccc4)cc(=O)oc32)o1`, for which the Ki at Cytochrome P450 1A1 [1] amounted to 12000 nM; on Cytochrome P450 1A2 [2] it was 5020 nM; on Cytochrome P450 1B1 [3] it was 4620 nM. Besides, the Ratio Ki was found to be 2.4 in the data set listed under Homo sapiens [4] and 0.9 in the data set filed under Homo sapiens [5]. Also, at Cytochrome P450 1A2 [6], the TDI entry is reported as “Not Active”.
